The record followed here is ChEMBL document CHEMBL1126736, “Synthesis and antiherpes virus activity of 1,5-anhydrohexitol nucleosides” (J Med Chem, 1993).

Assay [1] concerns Human alphaherpesvirus 1. Nature of the assay: Inhibitory concentration against HSV type 1 strain F in human embryonic skin muscle (ESM) fibroblast cell culture. The class given is functional. The gist of the method: (§1)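 Assay in human embryonic skin-muscle (ESM) cells grown in 96-well trays. The value is the concentration that reduces virus-induced cytopathicity by 50%. Single representative experiment.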

Assay [2] relates to Human alphaherpesvirus 1. Nature of the assay: Inhibitory concentration against HSV type 1 strain KOS in human embryonic skin muscle (ESM) fibroblast cell culture. The class given is functional.
Assay [3] has as its system Human alphaherpesvirus 1. Nature of the assay: Inhibitory concentration against HSV type 1 strain Mc Intyre in human embryonic skin muscle (ESM) fibroblast cell culture. Format: functional. The gist of the method:
as §1

Assay [4] has as its system Human alphaherpesvirus 2. Nature of the assay: Inhibitory concentration against HSV type 2 strain 196 in human embryonic skin muscle (ESM) fibroblast cell culture. The class given is functional. The gist of the method:
as §1

Assay [5] has as its system Human alphaherpesvirus 2. Nature of the assay: Inhibitory concentration against HSV type 2 strain G in human embryonic skin muscle (ESM) fibroblast cell culture. Format: functional. Put shortly: as §1
Assay [6] deals with Human alphaherpesvirus 2. The experiment in a line: Inhibitory concentration against HSV type 2 strain Lyons in human embryonic skin muscle (ESM) fibroblast cell culture. The class given is functional. Put shortly: as §1
The subject of another assay is HEL. The experiment in a line: Inhibitory concentration required to inhibit cell growth by 50% in human embryonic lung (HEL) cell culture. The class given is functional. The gist of the method: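 Uninfected HEL cells grown in 96-well trays. The value is the concentration that reduces cell growth by 50%. Single representative experiment.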
Assay [7] relates to Human alphaherpesvirus 1. The experiment in a line: Inhibitory concentration against TK-HSV type 1 strain B2006 in human embryonic skin muscle (ESM) fibroblast cell culture. Format: functional. Put shortly:
as §1

In assay [8] the test system is Vesicular stomatitis virus. Nature of the assay: Inhibitory concentration against VSV in human embryonic skin muscle (ESM) fibroblast cell culture. Format: functional.
Another assay relates to Vaccinia virus. The experiment in a line: Inhibitory concentration against VV in human embryonic skin muscle (ESM) fibroblast cell culture. The settings on record: Orthopoxvirus vaccinia. The class given is functional.
For another assay, the system named is CCRF-CEM. The experiment in a line: Inhibitory concentration required to reduce the growth of human CEM cells by 50%. The class given is functional, cell-based. The gist of the method: (§2)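 Cytostatic assay. The value is the concentration that reduces the growth (viability) of the cells by 50%.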
For assay [9], the system named is Cytomegalovirus. The experiment in a line: Inhibitory concentration against CMV strain AD169 in human embryonic lung (HEL) cell culture. The class given is functional. The settings on record: Human betaherpesvirus 5. The gist of the method: (§3)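 Plaque-reduction assay in human embryonic lung (HEL) cells grown in 96-well trays. The value is the concentration that reduces virus plaque formation by 50%. Single representative experiment.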

In assay [10] the test system is Cytomegalovirus. Nature of the assay: Inhibitory concentration against CMV strain Davis in human embryonic lung (HEL) cell culture. The settings on record: Human betaherpesvirus 5. The class given is functional. Put shortly: as §3
Another assay concerns FM3A. The experiment in a line: Inhibitory concentration required to reduce the growth of murine FM3A cells by 50%. The settings on record: Mus musculus. The class given is functional, cell-based. The gist of the method:
as §2

The next assay has as its system L1210. The experiment in a line: Inhibitory concentration required to reduce the growth of murine L1210 cells by 50%. Format: functional, cell-based. The settings on record: Mus musculus. The gist of the method: as §2
The next assay concerns MT4. Nature of the assay: Inhibitory concentration required to reduce the growth of human MT-4 cells by 50%. Format: functional, cell-based. Put shortly:
as §2

A further assay relates to MOLT-4. The experiment in a line: Inhibitory concentration required to reduce the growth of human MOLT-4 cells by 50%. The class given is functional, cell-based. Put shortly: as §2
Assay [11] deals with Human alphaherpesvirus 3. Nature of the assay: (§4) Inhibitory concentration against TK-VZV strain YS-R in human embryonic lung (HEL) cell culture. The class given is functional.
Assay [12] concerns Human alphaherpesvirus 3. Nature of the assay: Inhibitory concentration against VZV strain YS in human embryonic lung (HEL) cell culture. The class given is functional.
For assay [13], the system named is Human immunodeficiency virus 1. The experiment in a line: Inhibitory concentration required to achieve 50% protection of MT-4 cells against cytopathicity of […]. Format: functional, organism-based. The settings on record: Human immunodeficiency virus 1, MT4. Put shortly: (§5)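 MT-4 cells infected with HIV-1 (strain III_B) or HIV-2 (strain ROD). The value is the concentration that protects the cells from virus cytopathicity by 50%.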
In general terms: Cytopathic effects are the visible damage that an infection or toxin causes in cultured cells.

Assay [14] concerns Human alphaherpesvirus 3. Nature of the assay: Inhibitory concentration against VZV strain OKA in human embryonic lung (HEL) cell culture. The class given is functional.
The next assay concerns ESM. Nature of the assay: Inhibitory concentration required for morphologic alteration in normal cell in human embryonic skin muscle (ESM) fibroblast cell culture. The class given is functional. The gist of the method:
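Uninfected ESM cells in 96-well trays, examined under the microscope. The value is the minimal concentration that causes a detectable change in normal cell morphology. Tested up to 400 μg/mL. Single representative experiment.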

The test system of assay [15] is Human alphaherpesvirus 3. The experiment in a line: Inhibitory concentration against TK-VZV strain 07-1 in human embryonic lung (HEL) cell culture. Format: functional.
Assay [16] relates to Human immunodeficiency virus 2. Nature of the assay: Inhibitory concentration required to achieve 50% protection of MT-4 cells against cytopathicity of […]. The class given is functional, organism-based. The settings on record: Human immunodeficiency virus 2, MT4. The gist of the method: as §5
In assay [17] the test system is Human alphaherpesvirus 3. The description is as §4. The class given is functional. The gist of the method:
as §3
This is another data set of the same source.

Values after ≈ are worked out from the molar mass of the structure shown.

As for `Nc1nc2c(ncn2COCCO)c(=O)[nH]1` [ACYCLOVIR], the MIC amounted to 0.4 µg/mL (≈ 1.78 µM) with Human alphaherpesvirus 1 [1]; 0.02 µg/mL (≈ 0.0888 µM) against Human alphaherpesvirus 1 [2]; 0.7 µg/mL (≈ 3.11 µM) against Human alphaherpesvirus 1 [3]; 2 µg/mL (≈ 8.88 µM) against Human alphaherpesvirus 2 [4]; 0.02 µg/mL (≈ 0.0888 µM) in the assay on Human alphaherpesvirus 2 [5]; 0.7 µg/mL (≈ 3.11 µM) against Human alphaherpesvirus 2 [6]. The MIC in the assay with HEL is above 200 µg/mL; against Human alphaherpesvirus 1 [7] it was 70 µg/mL (≈ 311 µM); in assay [8], above 400 µg/mL; against Vaccinia virus, above 400 µg/mL.

Turning to `Cc1cn(C2COC(CO)C(O)C2)c(=O)[nH]c1=O` (stereo unspecified), the IC50 in the assay with CCRF-CEM is above 100 µg/mL; in the assay with FM3A, above 100 µg/mL; with L1210, above 100 µg/mL; in the assay on MT4, above 100 µg/mL; in the assay on MOLT-4 it was above 100 µg/mL; in assay [13] it was 36 µg/mL (≈ 140 µM). In assay [16], this compound registered a concentration for half-maximal inhibition (IC50) above 100 µg/mL. In addition, the MIC is above 10 µg/mL in the assay on Cytomegalovirus [9]; above 10 µg/mL against Cytomegalovirus [10]; 40 µg/mL (≈ 156 µM) in the assay on Human alphaherpesvirus 1 [1]; 40 µg/mL (≈ 156 µM) in the assay with Human alphaherpesvirus 1 [2]; 7 µg/mL (≈ 27.3 µM) against Human alphaherpesvirus 1 [3]; 40 µg/mL (≈ 156 µM) against Human alphaherpesvirus 2 [4]. The MIC against Human alphaherpesvirus 2 [5] is 150 µg/mL (≈ 585 µM); with Human alphaherpesvirus 2 [6] it was 20 µg/mL (≈ 78 µM); in the assay on HEL, above 50 µg/mL; against Human alphaherpesvirus 1 [7], above 400 µg/mL; with Human alphaherpesvirus 3 [11], 100 µg/mL (≈ 390 µM); in assay [8], above 400 µg/mL. In addition, the MIC with Vaccinia virus was above 400 µg/mL; in the assay with Human alphaherpesvirus 3 [12], above 100 µg/mL; against Human alphaherpesvirus 3 [14], above 100 µg/mL; in the assay on ESM it was above 400 µg/mL; in the assay with Human alphaherpesvirus 3 [15], above 100 µg/mL.

Regarding `Nc1ncnc2c1ncn2[C@@H]1CO[C@H](CO)[C@@H](O)C1`, the half-inhibitory concentration (IC50) in the assay on CCRF-CEM is above 100 µg/mL; with FM3A it was 97.5 µg/mL (≈ 368 µM); with L1210 it was above 100 µg/mL; in the assay on MT4, 12.5 µg/mL (≈ 47.1 µM); in the assay on MOLT-4 it was above 100 µg/mL; in [13] it was above 4 µg/mL. The compound also gave a concentration for half-maximal inhibition (IC50) in assay [16] above 4 µg/mL. For the same compound, the MIC in the assay on Cytomegalovirus [9] was above 10 µg/mL; with Cytomegalovirus [10], above 10 µg/mL; against Human alphaherpesvirus 1 [1] it was 4 µg/mL (≈ 15.1 µM); against Human alphaherpesvirus 1 [2], 7 µg/mL (≈ 26.4 µM); against Human alphaherpesvirus 1 [3], 20 µg/mL (≈ 75.4 µM); against Human alphaherpesvirus 2 [4] it was 0.04 µg/mL (≈ 0.151 µM). Moreover, the MIC against Human alphaherpesvirus 2 [5] was 7 µg/mL (≈ 26.4 µM); against Human alphaherpesvirus 2 [6] it was 1 µg/mL (≈ 3.77 µM); in the assay on HEL, above 50 µg/mL; against Human alphaherpesvirus 3 [17] it was 3.2 µg/mL (≈ 12.1 µM); in the assay with Human alphaherpesvirus 1 [7] it was 150 µg/mL (≈ 565 µM); in assay [8] it was above 200 µg/mL. Further, the MIC against Vaccinia virus is 40 µg/mL (≈ 151 µM); against Human alphaherpesvirus 3 [12], 4 µg/mL (≈ 15.1 µM); in the assay on Human alphaherpesvirus 3 [14], 4 µg/mL (≈ 15.1 µM); against ESM it was above 400 µg/mL; in the assay with Human alphaherpesvirus 3 [15], 10 µg/mL (≈ 37.7 µM).

For the compound `O=c1[nH]c(=O)n([C@H]2C[C@H](O)[C@@H](CO)O2)cc1/C=C/Br` [BRIVUDINE], the MIC is above 100 µg/mL with Cytomegalovirus [9]; above 100 µg/mL in the assay with Cytomegalovirus [10]; 0.004 µg/mL (≈ 0.012 µM) in the assay on Human alphaherpesvirus 1 [1]; 0.004 µg/mL (≈ 0.012 µM) in the assay with Human alphaherpesvirus 1 [2]; 0.02 µg/mL (≈ 0.06 µM) in the assay on Human alphaherpesvirus 1 [3]; 300 µg/mL (≈ 901 µM) against Human alphaherpesvirus 2 [4]. Also, the MIC with Human alphaherpesvirus 2 [5] is 10 µg/mL (≈ 30 µM); against Human alphaherpesvirus 2 [6], 70 µg/mL (≈ 210 µM); in the assay on HEL, above 200 µg/mL; against Human alphaherpesvirus 1 [7], above 400 µg/mL; with Human alphaherpesvirus 3 [11], 30 µg/mL (≈ 90.1 µM); in [8] it was above 200 µg/mL. The MIC in the assay on Vaccinia virus is 2 µg/mL (≈ 6 µM); in the assay on Human alphaherpesvirus 3 [12], 0.0015 µg/mL (≈ 0.0045 µM); against Human alphaherpesvirus 3 [14] it was 0.0007 µg/mL (≈ 0.0021 µM); in the assay on ESM, above 400 µg/mL; with Human alphaherpesvirus 3 [15], 8 µg/mL (≈ 24 µM).

Take `Nc1nc2c(ncn2COC(CO)CO)c(=O)[nH]1` [GANCICLOVIR]: the MIC with Cytomegalovirus [9] is 3 µg/mL (≈ 11.8 µM); against Cytomegalovirus [10] it was 6.2 µg/mL (≈ 24.3 µM); with Human alphaherpesvirus 1 [1], 0.007 µg/mL (≈ 0.0274 µM); against Human alphaherpesvirus 1 [2], 0.004 µg/mL (≈ 0.0157 µM); with Human alphaherpesvirus 1 [3], 0.001 µg/mL (≈ 0.00392 µM); against Human alphaherpesvirus 2 [4], 0.02 µg/mL (≈ 0.0784 µM). Further, the MIC against Human alphaherpesvirus 2 [5] was 0.004 µg/mL (≈ 0.0157 µM); with Human alphaherpesvirus 2 [6], 0.02 µg/mL (≈ 0.0784 µM); in the assay on HEL it was 85 µg/mL (≈ 333 µM); in the assay with Human alphaherpesvirus 1 [7] it was 2 µg/mL (≈ 7.84 µM); against Human alphaherpesvirus 3 [11] it was 0.9 µg/mL (≈ 3.53 µM); in assay [8], above 400 µg/mL. The MIC in the assay with Vaccinia virus is 70 µg/mL (≈ 274 µM); against Human alphaherpesvirus 3 [12], 0.072 µg/mL (≈ 0.282 µM); against Human alphaherpesvirus 3 [14], 0.02 µg/mL (≈ 0.0784 µM); with Human alphaherpesvirus 3 [15], 0.1 µg/mL (≈ 0.392 µM).

Broadly, the IC50 is the concentration at which inhibition is half-maximal. A high value points to lower potency.
